Laboratory results reported in ChEMBL document CHEMBL1155418, “Synthesis and structure-activity relationships of N3-pyridylpyrazinones as corticotropin-releasing factor-1 (CRF1) receptor antagonists” (Bioorg Med Chem Lett, 2010).

How the values were obtained:
[1] = organism: Rattus norvegicus; test: Metabolic stability in rat liver microsomes assessed as compound remaining after 10 mins
[2] = organism: Homo sapiens; test: Metabolic stability in human liver microsomes assessed as compound remaining after 10 mins
[3] = molecular target: T1, Corticotropin-releasing factor receptor 1 (Rattus norvegicus, UniProt P35353); test: Displacement of [125I]Tyr-ovine-CRF from CRF1 receptor in rat frontal cortex homogenate by gamma counting; type: tissue-based
T1 sequence (P35353 whole entry): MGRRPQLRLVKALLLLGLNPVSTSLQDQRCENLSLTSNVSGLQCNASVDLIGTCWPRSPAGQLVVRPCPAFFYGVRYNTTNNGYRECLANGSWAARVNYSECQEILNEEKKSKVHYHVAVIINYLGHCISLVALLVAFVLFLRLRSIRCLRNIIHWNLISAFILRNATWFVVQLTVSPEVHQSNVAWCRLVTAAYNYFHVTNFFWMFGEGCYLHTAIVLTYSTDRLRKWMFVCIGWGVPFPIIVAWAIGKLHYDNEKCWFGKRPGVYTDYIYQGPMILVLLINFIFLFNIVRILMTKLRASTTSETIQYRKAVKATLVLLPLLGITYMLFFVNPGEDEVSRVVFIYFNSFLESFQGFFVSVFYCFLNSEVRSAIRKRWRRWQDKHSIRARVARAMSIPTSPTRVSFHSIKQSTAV

[4] = Dissociation constant, pKa at pH 2 to 11 by spectrophotometric titration method; type: physicochemical
Procedure, shortened: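 pKa determined by a spectrophotometric titration method.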

Question: Which results are given for COc1nc(C)c(Nc2nc(Cl)cn([C@H](C)C3CC3)c2=O)c(OC)n1?
Answer: remaining at 10 min [1]: 81%; remaining at 10 min [2]: 86%; IC50 [3]: 240 nM

Question: With COc1cc(C)c(Nc2nc(Cl)cn([C@H](C)C3CC3)c2=O)c(C)n1 as the compound, how does the remaining at 10 min [1] read?
Answer: Its remaining at 10 min is 81%.

Question: What about the remaining at 10 min [2] of the same compound?
Answer: The remaining at 10 min was 79%.

Question: What about the pKa [4] of the same compound?
Answer: The pKa was 3.8.

Question: And the IC50 [3]?
Answer: The IC50 was 12 nM.

Question: With Cc1cc(Nc2nc(Cl)cn([C@H](C)C3CC3)c2=O)c(C)nc1N1CCCC1 as the compound, how does the remaining at 10 min [1] read?
Answer: Its remaining at 10 min is 26%.

Question: And the remaining at 10 min [2]?
Answer: Its remaining at 10 min is 57%.

Question: And the IC50 [3]?
Answer: The IC50 was 6.8 nM.

Question: With Cc1nc(C(F)(F)F)ccc1Nc1nc(Cl)cn([C@H](C)C2CC2)c1=O as the compound, how does the IC50 [3] read?
Answer: The IC50 was 720 nM.

Question: Which IC50 [3] does the source give for COC[C@H](C1CC1)n1cc(Cl)nc(Nc2c(C)cc(OC(F)F)nc2C)c1=O here?
Answer: Its IC50 is 4.7 nM.

Question: Which IC50 [3] does the source give for COc1nc(C(F)(F)F)c(Nc2nc(Cl)cn([C@H](C)C3CC3)c2=O)cc1C here?
Answer: Its IC50 is 1.2 nM.

Question: For Cc1cc(Nc2nc(Cl)cn([C@H](C)C3CC3)c2=O)c(C)nc1N(C)C, which remaining at 10 min [1] is on record?
Answer: The remaining at 10 min was 29%.

Question: And the remaining at 10 min [2]?
Answer: The remaining at 10 min was 54%.

Question: What about the IC50 [3] of the same compound?
Answer: Its IC50 is 0.68 nM.

Question: Which IC50 [3] does the source give for COC[C@H](C1CC1)n1cc(Cl)nc(Nc2ccc(OC(F)F)nc2C)c1=O here?
Answer: The IC50 was 1.2 nM.

Question: With COc1ccc(Nc2nc(Cl)cn([C@H](C)C3CC3)c2=O)c(C)n1 as the compound, how does the remaining at 10 min [1] read?
Answer: Its remaining at 10 min is 60%.

Question: And the remaining at 10 min [2]?
Answer: Its remaining at 10 min is 89%.

Question: And the pKa [4]?
Answer: The pKa was 3.2.

Question: And the IC50 [3]?
Answer: Its IC50 is 11 nM.

Question: Which IC50 [3] does the source give for COC[C@@H](C1CC1)n1cc(Cl)nc(Nc2ccc(OC(F)F)nc2C)c1=O here?
Answer: The IC50 was 0.8 nM.

Question: What does the source list for Cc1nc(OC(F)F)ccc1Nc1nc(Cl)cn([C@H](C)C2CC2)c1=O?
Answer: pKa [4]: < 2; IC50 [3]: 1.2 nM

Question: For COc1ccc(Nc2nc(Cl)cn([C@H](C)C3CC3)c2=O)c(C(F)(F)F)n1, which pKa [4] is on record?
Answer: The pKa was less than 2.

Question: And the IC50 [3]?
Answer: Its IC50 is 1.6 nM.

Question: With Cc1cc(OC(F)F)nc(C)c1Nc1nc(Cl)cn([C@H](C)C2CC2)c1=O as the compound, how does the remaining at 10 min [1] read?
Answer: Its remaining at 10 min is 84%.

Question: What about the remaining at 10 min [2] of the same compound?
Answer: The remaining at 10 min was 89%.

Question: And the pKa [4]?
Answer: Its pKa is less than 2.

Question: And the IC50 [3]?
Answer: The IC50 was 2.1 nM.

Question: For COc1ccc(Nc2nc(Cl)cn([C@H](C)C3CC3)c2=O)c(OC)n1, which remaining at 10 min [1] is on record?
Answer: Its remaining at 10 min is 25%.

Question: What about the remaining at 10 min [2] of the same compound?
Answer: The remaining at 10 min was 43%.

Question: What about the IC50 [3] of the same compound?
Answer: The IC50 was 17 nM.

Question: Which remaining at 10 min [1] does the source give for COC[C@@H](C1CC1)n1cc(Cl)nc(Nc2c(C)nc(OC)nc2OC)c1=O here?
Answer: The remaining at 10 min was 25%.

Question: What about the remaining at 10 min [2] of the same compound?
Answer: Its remaining at 10 min is 71%.

Question: And the IC50 [3]?
Answer: Its IC50 is 31 nM.

Question: Which IC50 [3] does the source give for CC[C@H](C)[C@H](NC(=O)[C@H](CC(=O)O)NC(=O)[C@H](CC(C)C)NC(=O)[C@H](CC(C)C)NC(=O)[C@H](CCCCN)NC(=O)[C@H](CCCN=C(N)N)NC(=O)[C@H](CC(N)=O)NC(=O)[C@H](CO)NC(=O)[C@H](Cc1cnc[nH]1)NC(=O)[C@H](C)NC(=O)[C@H](CCC(N)=O)NC(=O)[C@H](CCC(N)=O)NC(=O)[C@H](C)NC(=O)[C@H](CC(C)C)NC(=O)[C@H](CCC(N)=O)NC(=O)[C@H](CC(=O)O)NC(=O)[C@H](C)NC(=O)[C@H](CCCCN)NC(=O)[C@@H](NC(=O)[C@H](CCSC)NC(=O)[C@H](CCC(=O)O)NC(=O)[C@H](CC(C)C)NC(=O)[C@@H](NC(=O)[C@H](CCC(=O)O)NC(=O)[C@H](CCCN=C(N)N)NC(=O)[C@H](CC(C)C)NC(=O)[C@H](CC(C)C)NC(=O)[C@H](Cc1cnc[nH]1)NC(=O)[C@H](Cc1ccccc1)NC(=O)[C@@H](NC(=O)[C@H](CC(C)C)NC(=O)[C@H](CC(=O)O)NC(=O)[C@H](CC(C)C)NC(=O)[C@H](CO)NC(=O)[C@@H](NC(=O)[C@@H]1CCCN1C(=O)[C@@H]1CCCN1C(=O)[C@H](CCC(=O)O)NC(=O)[C@H](CCC(N)=O)NC(=O)[C@@H](N)CO)[C@@H](C)CC)[C@@H](C)O)C(C)C)[C@@H](C)O)C(=O)N[C@@H](C)C(N)=O here?
Answer: The IC50 was 2.9 nM.

Question: For Cc1cc(C)c(Nc2nc(Cl)cn([C@H](C)C3CC3)c2=O)c(C)n1, which remaining at 10 min [1] is on record?
Answer: The remaining at 10 min was 76%.

Question: What about the remaining at 10 min [2] of the same compound?
Answer: Its remaining at 10 min is 87%.

Question: What about the pKa [4] of the same compound?
Answer: Its pKa is 7.9.

Question: What about the IC50 [3] of the same compound?
Answer: Its IC50 is 65 nM.

Question: Which results are given for COc1nc(C)c(Nc2nc(Cl)cn([C@H](C)C3CC3)c2=O)cc1C?
Answer: remaining at 10 min [1]: 55%; remaining at 10 min [2]: 77%; pKa [4]: 3.6

Question: With COC[C@H](C1CC1)n1cc(Cl)nc(Nc2c(C)nc(OC)nc2OC)c1=O as the compound, how does the remaining at 10 min [1] read?
Answer: The remaining at 10 min was 18%.

Question: What about the remaining at 10 min [2] of the same compound?
Answer: The remaining at 10 min was 45%.

Question: And the IC50 [3]?
Answer: Its IC50 is 90 nM.

Question: With COc1nc(C)nc(C#N)c1Nc1nc(Cl)cn([C@H](C)C2CC2)c1=O as the compound, how does the IC50 [3] read?
Answer: The IC50 was 140 nM.

Question: What does the source list for CCOc1nc(C)c(Nc2nc(Cl)cn([C@H](C)C3CC3)c2=O)cc1C?
Answer: remaining at 10 min [1]: 81%; remaining at 10 min [2]: 93%; IC50 [3]: 2.7 nM

Question: Which results are given for Cc1cc(Nc2nc(Cl)cn([C@H](C)C3CC3)c2=O)c(C)nc1OC(F)F?
Answer: remaining at 10 min [1]: 86%; remaining at 10 min [2]: 100%; pKa [4]: < 2
